The source of these data is ChEMBL document CHEMBL4364292, “Discovery of a Potent and Selective CCR4 Antagonist That Inhibits Treg Trafficking into the Tumor Microenvironment” (J Med Chem, 2019).

The nature of series [1]: Volume of distribution at steady state in mouse. Format: ADME, organism-based. Conditions: in vivo, read-out: Vdss.
A short description of series [2]: Stability in human hepatocytes assessed as compound remaining incubated for 60 mins under shaking condition by LC-MS/MS analysis. In kind it is ADME, cell-based, Hepatocyte. Conditions: read-out: Stability. In short, it runs like this:
(§1)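 Human and rat hepatocytes exposed to compound; percent parent remaining reported.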

Series [3] is described as follows: Half-life in mouse. Conditions: in vivo. In kind it is ADME, organism-based.
Series [4] in a line: Clearance in mouse. In kind it is ADME, organism-based. Conditions: in vivo.
Series [5] deals with T1, C-C chemokine receptor type 4 (Homo sapiens, UniProt P51679).
T1 sequence (P51679 whole entry): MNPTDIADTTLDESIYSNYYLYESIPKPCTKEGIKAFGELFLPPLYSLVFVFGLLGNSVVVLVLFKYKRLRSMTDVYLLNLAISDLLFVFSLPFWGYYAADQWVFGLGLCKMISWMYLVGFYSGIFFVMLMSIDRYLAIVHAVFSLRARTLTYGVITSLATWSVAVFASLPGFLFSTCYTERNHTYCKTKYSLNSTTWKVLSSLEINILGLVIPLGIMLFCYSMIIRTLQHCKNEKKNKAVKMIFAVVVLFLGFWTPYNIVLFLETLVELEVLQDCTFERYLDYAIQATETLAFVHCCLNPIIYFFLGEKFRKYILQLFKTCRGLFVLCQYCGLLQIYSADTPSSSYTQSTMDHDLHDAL
As to the kind of experiment: Antagonist activity at human CCR4 expressed in rat chem-5 cells assessed as inhibition of CCL22-induced calcium flux measured at 2.5 secs time interval for 45 secs by fluorescence assay. Format: functional, cell-based. The procedure, abridged: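 Calcium flux functional readout of CCR4 antagonism, run without serum; IC50 reported.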

A short description of series [6]: Bioavailability in mouse. Conditions: in vivo. In kind it is ADME, organism-based.
Series [7] in a line: Stability in rat hepatocytes assessed as compound remaining incubated for 60 mins under shaking condition by LC-MS/MS analysis. Format: ADME, cell-based, Hepatocyte. Conditions: read-out: Stability. The procedure, abridged: as §1
Series [8] can be described thus: Hepatic clearance in rat at 0.5 mg/kg, iv. Conditions: in vivo. In kind it is ADME, organism-based.
A short description of series [9]: AUCinfinity in rat at 0.5 mg/kg, iv. Format: ADME, organism-based. More on the design: dose 0.5 mg/kg, route intravenous, time infinity. Conditions: in vivo.
Series [10] in a line: Bioavailability in rat. In kind it is ADME, organism-based. Conditions: in vivo.

As usually defined, the half-life is the time in which the quantity being followed falls by half. Broadly, the clearance is the volume of plasma or blood freed of the substance per unit of time. Lower therefore signals inefficient removal. As a reminder, the IC50 is the concentration at which inhibition is half-maximal. What is called bioavailability is the share of a dose that reaches the circulation, judged against a reference dose that is usually intravenous. A high value points to much systemic uptake. Take `C[C@@H]1CC(c2cnc3c(C#N)nn([C@H](C)c4ccc(Cl)cc4Cl)c3n2)=CC[C@@H]1N1CCC[C@H]1C`: in series [1], the Vd turned out to be 4.9 L/kg. Further, the remaining at 1 h in [2] was determined as 86%; in series [7], 72%. In addition, in series [3], the half-life is 30.3 h. The compound also showed a clearance in series [4] of 1.17 mL/min/kg. For the same compound, in series [5], the IC50 is 34 nM. In [6], this compound gave a bioavailability of 27%.
Regarding `Cc1nn([C@H](C)c2ccc(Cl)cc2Cl)c2nc(N3CC[C@H](N4CCCCC4)[C@H](C)C3)cnc12`, the IC50 in series [5] was 42 nM.
With `Cc1nn([C@H](C)c2ccc(Cl)cc2Cl)c2nc(C3=CC[C@H](N4CCC[C@H]4CO)[C@H](C)C3)cnc12`, the remaining at 1 h in series [2] came to 99%; in [7] it was 35%. For the same compound, the IC50 in [5] worked out at 36 nM.
Consider `C[C@@H]1CC(c2cnc3c(C#N)nn([C@H](C)c4ccc(Cl)cc4Cl)c3n2)=CC[C@@H]1N1CCC[C@H]1C(C)(C)O`, for which the IC50 in series [5] was 384 nM.
As usually defined, the AUC(0-inf) is the area under the concentration-time curve extrapolated to infinity. Low readings indicate low exposure, high ones high exposure. Take `CC1CN(c2cnc3c(C#N)nn(C(C)c4ccc(Cl)cc4Cl)c3n2)CCC1N1CCCCC1` (stereo unspecified): in [8], the CLH turned out to be 101.7 mL/min/kg. For the same compound, the IC50 in [5] was determined as 251 nM. Also, the AUC(0-inf) in [9] is 82 ng·h/mL.
On to `C[C@@H]1CC(c2cnc3c(C#N)nn([C@H](C)c4ccc(Cl)cc4Cl)c3n2)=CC[C@@H]1N1CCC[C@H]1C(F)(F)F`, for which the IC50 in series [5] was greater than 5000 nM.
The same measure, in the same setting: in the case of `Cc1nn([C@H](C)c2ccc(Cl)cc2Cl)c2nc(N3CC[C@@H](N4CCCCC4)[C@@H](C)C3)cnc12` it was 803 nM; in that of `Cc1nn([C@H](C)c2ccc(Cl)cc2Cl)c2nc(N3CC[C@H](N4CCC[C@H]4C(N)=O)[C@H](C)C3)cnc12`, 170 nM.
Same read-out and setting: in the case of `Cc1nn([C@H](C)c2ccc(Cl)cc2Cl)c2nc(N3CC[C@H](N4CCC[C@@H]4C)[C@H](C)C3)cnc12` it was 172 nM; in that of `Cc1nn([C@H](C)c2ccc(Cl)cc2Cl)c2nc(N3CC[C@H](N4CCC[C@H]4CCS(N)(=O)=O)[C@H](C)C3)cnc12`, 32 nM.
Compound `C[C@@H](Nc1cncc(C2=CCN(C(=O)[C@H]3CCCCN3)CC2)n1)c1ccc(Cl)cc1Cl` displayed a bioavailability in series [10] of 7%. In addition, the IC50 in series [5] came to 54 nM.
`Cc1nn([C@H](C)c2ccc(Cl)cc2Cl)c2nc(N3CC[C@H](N4CCC[C@H]4C)[C@H](C)C3)cnc12`: in [5], the IC50 was 47 nM.
Regarding `CC1CN(c2cnc3c(C(F)(F)F)nn(C(C)c4ccc(Cl)cc4Cl)c3n2)CCC1N1CCCCC1` (stereo unspecified), the CLH in [8] turned out to be 56.7 mL/min/kg. Further, in series [5], the IC50 was 837 nM. Moreover, the AUC(0-inf) in series [9] was determined as 148 ng·h/mL.
